Screens from PubChem BioAssay.
Rows were chosen to be rich in hits. Some 4.1% of all compounds tested hit in one or more screens of this group.
hERG rescue = compounds protecting human hERG from proarrhythmic drug block; activation (rescue from dofetilide block), less the hit threshold, % at 10 µM; Q12809; AID 1511; CHO-hERG, FluxOR thallium flux, dofetilide IC70 present; actives 0.51% (n = 310,000);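 active means activation above the mean of controls blocked by dofetilide plus 5 SD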;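 further: thallium influx through hERG after potassium depolarization seen as dye fluorescence rise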
KCNK3 inh = human KCNK3 channel inhibition, primary screen. CHO-KCNK3 thallium flux, FluxOR fluorescence; stronger effect = lower value. actives 0.84% (n = 340,000). O14649. B-score at 10 µM;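 active means B-score under library mean minus 4 SD, starting fluorescence ratio at most library mean plus 5 SD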;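 further: more negative B-score means stronger inhibition of thallium flux through KCNK3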
KCNK9 block = human KCNK9 channel inhibition; B-score at 10 µM; HEK293 KCNK9, FluxOR thallium flux fluorescence; stronger effect = lower value; actives 1.2% (n = 310,000);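 active means ratio B-score over 3 SD below the library mean, with starting fluorescence within 5 SD of its mean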;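 further: negative B-score means less thallium flux so channel inhibition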
KCNQ1 block = inhibitors of human KCNQ1 potassium channel | actives 1.3% (n = 310,000) | P51787 | CHO-K1 KCNQ1, FluxOR thallium flux fluorescence; stronger effect = higher value | B-score at 10 µM;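 active means compounds whose thallium flux B-score, printed positive for inhibition, exceeds three library SD while starting fluorescence stays within three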;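 further: channel opened by potassium depolarization with thallium stimulus after 20 min compound exposure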
Target sequence (P51787 whole entry, looked up): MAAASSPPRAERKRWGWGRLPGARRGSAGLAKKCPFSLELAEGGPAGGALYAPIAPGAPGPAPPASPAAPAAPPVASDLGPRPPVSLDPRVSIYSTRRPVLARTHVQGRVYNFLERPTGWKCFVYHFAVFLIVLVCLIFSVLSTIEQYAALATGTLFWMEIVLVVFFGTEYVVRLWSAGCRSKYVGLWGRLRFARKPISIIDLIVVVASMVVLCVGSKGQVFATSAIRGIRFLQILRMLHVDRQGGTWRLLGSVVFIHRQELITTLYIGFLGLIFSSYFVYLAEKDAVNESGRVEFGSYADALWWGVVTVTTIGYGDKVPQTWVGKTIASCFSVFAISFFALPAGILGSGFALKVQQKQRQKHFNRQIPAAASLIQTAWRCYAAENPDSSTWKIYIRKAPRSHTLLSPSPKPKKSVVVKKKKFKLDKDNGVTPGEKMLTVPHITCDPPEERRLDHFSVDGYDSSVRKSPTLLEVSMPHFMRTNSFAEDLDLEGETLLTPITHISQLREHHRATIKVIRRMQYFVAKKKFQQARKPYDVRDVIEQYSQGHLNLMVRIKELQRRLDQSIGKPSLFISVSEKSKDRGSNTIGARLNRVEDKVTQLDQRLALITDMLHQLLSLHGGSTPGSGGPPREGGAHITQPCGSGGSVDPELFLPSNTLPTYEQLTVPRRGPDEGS
Cl transport mod = modulates chloride dependent transport by human KCC2; KCC2 cells, thallium flux FluoZin-2 fluorescence; Q9H2X9; B-score of Tl+ flux slope (higher = more flux/activation; lower = inhibition) at 10 µM; actives 2.2% (n = 190,000);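 active means thallium flux slope and its plate-corrected score both differing from the plate sample mean at a set confidence after two filtering rounds, in either direction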;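 further: slope of fluorescence scaled to starting intensity during 10 to 20 s after thallium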
KCNQ1 act = potentiators or activators of human KCNQ1 potassium channel. P51787. CHO-K1 KCNQ1, thallium flux FluxOR fluorescence; stronger effect = higher value. B-score at 10 µM. actives 0.35% (n = 310,000);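 active means fluorescence ratio B-score, a plate-corrected score, at least three library SD, with initial intensity B-score within 5 SD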
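System: CHO-K1 cells stably expressing KCNQ1 / Medium: assay buffer for compound exposure, DMSO matched across wells / Reagent: thallium- and potassium-containing depolarizing buffer / Compound: one concentration, matched DMSO / Incubation: 20 min compound pretreatment at room temperature / Measured by: kinetic FluxOR fluorescence, 10 s baseline plus 110 s post-stimulus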
Large screens that a line does not name were inactive.

O=C(Nc1nc(-c2cccc([N+](=O)[O-])c2)cs1)C(c1ccccc1)c1ccccc1	KCNQ1 block 11
O=C(Nc1ccccc1NC(=O)c1ccccc1F)c1ccccc1F	none (no result: Cl transport mod)
NC(=O)c1cc2c3ccccc3ccn2c1-c1ccccc1	none (no result: Cl transport mod)
NC(=O)c1ccc(SCC(=O)OCC(=O)N2CCN(C(=O)c3ccco3)CC2)c([N+](=O)[O-])c1	none (no result: Cl transport mod)
O=C1OC(c2ccccc2)(c2cc(Br)ccc2O)c2ccccc21 (stereo not given)	KCNK3 inh -9.83 (no result: hERG rescue, KCNK9 block, KCNQ1 block, Cl transport mod, KCNQ1 act)
CCCCn1c(-c2csc3c2CCCC3)n[nH]c1=S	Cl transport mod 2.98 (no result: KCNK3 inh)
CCN(CC)C(=O)Cn1cc(C(=O)C(=O)N(C)C2CCN(C)CC2)c2ccccc21	none (no result: Cl transport mod)
COc1ccc(N/N=C(/C#N)S(=O)(=O)C(C)(C)C)cc1	none
CCC(C)Nc1ccc(NC(C)CC)cc1 (stereo not given)	KCNK3 inh -8.9 (no result: hERG rescue, KCNK9 block, KCNQ1 block, Cl transport mod, KCNQ1 act)
N#Cc1ccccc1NS(=O)(=O)c1cc2c3c(c1)CCC(=O)N3CCC2	KCNQ1 act 8 (no result: Cl transport mod)
CCOc1ccc(CCNC(=O)c2cc(-c3ccccc3)c(N3CCOCC3)s2)cc1OCC	KCNQ1 block 6 (no result: Cl transport mod)
Cc1cccc(OCc2n(CC(=O)OC3CC(C)CCC3C(C)C)c3ccccc3[n+]2C)c1 (stereo not given)	KCNK3 inh -12.6, KCNQ1 block 9
CC(=O)c1ccc(-c2cccc(-c3nc4ccccn4c3NC3CCCCC3)c2)cc1	KCNK9 block -7.7 (no result: Cl transport mod)
CCn1c(SC(C)C(=O)O)nc2sc3c(c2c1=O)CCC3 (stereo not given)	hERG rescue 14.8, Cl transport mod 26.3, KCNQ1 act 14
O=C(NN1C(=O)C2C(c3ccccc3)C=CC(c3ccccc3)C2C1=O)c1ccccc1 (stereo not given)	hERG rescue 8.6, KCNK9 block -7.77
CC[C@@H]1C=C(C)C[C@H](C)C[C@H](OC)[C@H]2O[C@@](O)(C(=O)C(=O)N3CCCC[C@H]3C(=O)O[C@H](/C(C)=C/[C@@H]3CC[C@@H](O)[C@H](OC)C3)[C@H](C)[C@@H](O)CC1=O)[C@H](C)C[C@@H]2OC	none (no result: hERG rescue, KCNK3 inh, KCNK9 block, KCNQ1 block, KCNQ1 act)
Cc1cc(C(=O)NNC(=S)Nc2cccc(C(F)(F)F)c2)nn1C	none (no result: Cl transport mod)
Cc1noc(C)c1NC(=O)N(C)C[C@H]1Oc2ccc(NS(=O)(=O)c3cccs3)cc2C(=O)N([C@H](C)CO)C[C@@H]1C	none (no result: hERG rescue, KCNK9 block, KCNQ1 block, Cl transport mod, KCNQ1 act)
COc1ccccc1CN(C)C(C)C(=O)Nc1cccc(C(C)=O)c1 (stereo not given)	none
COc1ccc(N(CC(=O)NC2CCCC2)C(=O)CCC(=O)Nc2nc(C)cs2)cc1OC	none (no result: Cl transport mod)
COc1ccc(-c2n[nH]c(C(F)(F)F)c2-c2cc3ccccc3o2)c(O)c1	KCNQ1 block 8
Cc1ccc(NC(=O)c2oc3ccccc3c2COC(C)C)cc1S(=O)(=O)N1CCOCC1	KCNK3 inh -9.4 (no result: hERG rescue, KCNK9 block, KCNQ1 block, Cl transport mod, KCNQ1 act)
C=C[C@@]1(C)CC(=O)[C@]2(O)[C@@]3(C)[C@@H](O)CCC(C)(C)[C@@H]3[C@H](OC(C)=O)[C@H](O)[C@@]2(C)O1	KCNQ1 act 13 (no result: Cl transport mod)
CCn1c(NC(C)=O)nc2ccccc21	none
Oc1oc(-c2cccc3ccccc23)nc1/C=N/c1nccs1	hERG rescue 19, Cl transport mod 24, KCNQ1 act 12
Cc1c(-c2cc[n+]([O-])cc2)oc2ccc(Br)cc2c1=O	hERG rescue 4.9 (no result: KCNK3 inh)
Cc1cccc(-n2c(SCC(=O)N3CCCC3)nc3n[nH]c(C)c3c2=N)c1	none
C=CCn1cc(C(=O)NCCCN(CC)CC)c(=O)c2cc(S(=O)(=O)N3CCC(C)CC3)ccc21	none (no result: Cl transport mod)
Cc1ccc(C(=O)NCCC(=O)NCc2cc(=O)n(C)c(=O)n2C)cc1	KCNQ1 act 8 (no result: Cl transport mod)
CCCn1c(SCC(=O)N2CCN(C(C)=O)CC2)nc2sc3c(c2c1=O)CCC3	hERG rescue 24.7, KCNQ1 act 16 (no result: Cl transport mod)
CCOC(=O)C1=CN(Cc2cccc(F)c2)S(=O)(=O)N(CC)C1c1ccc(Br)cc1F (stereo not given)	none (no result: hERG rescue, KCNK9 block, KCNQ1 block, Cl transport mod, KCNQ1 act)
CC1=C(C(=O)OC2CCCC2)C(c2ccc(C)o2)C2=C(CC(c3cccs3)CC2=O)N1 (stereo not given)	KCNQ1 block 8
N#CC(C#N)=C1C=C2C=C(N3CCOCC3)CCC2CC1 (stereo not given)	KCNQ1 block 6
CC(C)N1CCc2c(sc(NC(=O)c3ccc(C(=O)c4ccccc4)cc3)c2C(N)=O)C1	none (no result: Cl transport mod)
CCOc1ccc(CCNC(=O)COC(=O)c2cccc(S(=O)(=O)N3CCOCC3)c2)cc1OCC	none (no result: Cl transport mod)
O=C(CCCCCCCC(=O)c1ccccc1)c1ccccc1	KCNQ1 block 7
COc1cccc(N2CCN(CC(=O)NC(=O)NCc3ccco3)CC2)c1	hERG rescue 10.0
CCOC(=O)N1CCN(c2nc(N(c3ccccc3)c3ccccc3)nc(-n3ccnc3)n2)CC1	KCNQ1 block 8 (no result: KCNK3 inh)
Cc1cc(C)nc(NC(=O)c2cc(-c3ccc(C)s3)nc3ccccc23)c1	KCNQ1 block 6
